Assay [1] concerns GC signaling. The experiment in a line: GRIZLY assay: bioluminescence of single GRE:Luc transgenic zebrafish larvae. The assay is classed as in vivo. As to conditions: for inhibition of dexamethasone-induced relative reporter activity: in presence of 5 μM dexamethasone; for relative reporter (luciferase) activity in response to treatment: 5 dpf, compound added to the water. The method in brief:
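Single 4 dpf transgenic larvae were placed one per well in E3 medium with 0.5 mM luciferin and dosed via the water at 5 dpf. The antagonist was given with 5 μM DEX; organotins with 5 μM DEX for 24 h; salt stress was 250 mM NaCl. Plates were sealed and read at 28 °C. Larval n was 48 for dose–response and 22 for salt. Tests were non-parametric, with EC50/IC50 from non-linear regression.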

For assay [2], the system named is GC signaling. Nature of the assay: AB.9 GRE:Luc cell reporter bioluminescence assay. In kind it is cell-based, zebrafish. To be noted: AB.9 GRE:Luc cells; for inhibition of dexamethasone-induced relative reporter activity: co-treated with 10 nM DEX (Figure 2 legend: 5 nM). The method in brief: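 AB.9 GRE:Luc cells were seeded at 35,000 cells/well one day ahead and held at 28 °C. Medium was then swapped for phenol-red-free L-15 with 0.5 mM luciferin before compound addition. Organotin runs used DEX in 17% (v/v) charcoal-treated FCS with TBT or DBT at 30–500 nM. Plates were sealed and read for 24 h at 28 °C. Analysis used one-way ANOVA with Dunnett's posttest; IC50 came from non-linear regression.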

In assay [3] the test system is Luciferase expression. The experiment in a line: Whole mount immunohistochemistry with anti-luciferase antibody in GRE:Luc larvae. The assay is classed as in vivo, zebrafish. As to conditions: 5 dpf larvae, 40 μM, 8 h.
The test system of assay [4] is GC signaling. Nature of the assay: Pilot chemical screen of FDA approved drug library, GRE:Luc larvae. The assay is classed as in vivo, zebrafish. To be noted: 48 h; for retest for activation of GC signaling: GRE:Luc larvae, at least 2 concentrations; for primary screen hit (activation of GC signaling): larvae, 4 μg/mL in 0.3% DMSO, robust z-score cutoff 1.49. The method in brief:
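Single 5 dpf GRE:Luc larvae in luciferin-E3 were exposed to library compounds at a final 4 μg/mL in 0.3% DMSO (prediluted to 40 μg/mL in 3% DMSO), with 5–11 replicates per compound. Each plate held 8 DEX (10 μM) and 8 DMSO controls; reading lasted 48 h. Hits were called from log-transformed AUCs, robust z-scored, above a cutoff of 1.49 chosen by ROC/Youden index. Retests used a second supplier and ≥2 concentrations.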

Assay [5] relates to GC signaling. The experiment in a line: Pilot chemical screen of FDA approved drug library, AB.9 GRE:Luc cells. As to conditions: 48 h; for retest for activation of GC signaling: at least 2 concentrations; for primary screen hit (activation of GC signaling): 4 μg/mL in 0.3% DMSO, robust z-score cutoff 12.3. In kind it is cell-based, zebrafish. The method in brief: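 GRE:Luc AB.9 cells in luciferin-L-15 received library compounds prediluted to 40 μg/mL in 3% DMSO, giving a final 4 μg/mL in 0.3% DMSO. There were 3 replica plates, each with 8 DEX (10 μM) and 8 DMSO controls, read for 48 h. Log-transformed trapezoidal AUCs were robust z-scored, with a cutoff of 12.3 set by ROC/Youden index. Retests used a second supplier, the same setup and ≥2 concentrations.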

Assay [6] deals with endogenous cortisol levels. The experiment in a line: Cortisol-ELISA of larval extracts. The assay is classed as in vivo, zebrafish. To be noted: after 20 min. The procedure, abridged:
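Osmotic stress was induced in 5 dpf larvae with 250 mM NaCl, and endogenous cortisol was followed over time after exposure (n = 5).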
Background: In an ELISA, binding on a coated surface is turned into a signal by an enzyme label.

“Also recorded” adds a separate entry of the source.

Consider `CCC[CH2][Sn]([Cl])([Cl])[CH2]CCC` [DBT, dibutyltin dichloride], for which the “inhibition of dexamethasone-induced relative reporter activity” value in assay [1] (GRE:Luc larvae) was “did not show statistically significant attenuation of GC signaling”; in assay [2], “significantly reduced by treatment with 250 and 500 nM DBT; also recorded: statistically significant inhibition of bioluminescence at higher concentrations”.

Turning to `CCC[CH2][Sn]([CH2]CCC)[CH2]CCC` [TBT, tributyltin], the “lowest concentration inhibiting GC signaling in GRE:Luc larvae” value in assay [1] (GRE:Luc larvae, 5 μM dexamethasone, measured for 24 h, p ≤ 0.05) came out at 20 nM. For the same compound, the entries for the “inhibition of dexamethasone-induced relative reporter activity” value in assay [1] (GRE:Luc larvae) and in assay [2] were “effective in inhibiting GC signaling” and “indistinguishable from cells treated with DEX alone”, respectively.

In the case of `C[C@]12CCC(=O)C=C1CC[C@@H]1[C@@H]2[C@@H](O)C[C@]2(C=O)[C@@H](C(=O)CO)CC[C@@H]12` [aldosterone], the “relative reporter (luciferase) activity in response to treatment” value (from here on “relative reporter (luciferase) activity”) in assay [1] (GRE:Luc larvae) is recorded as “did not respond”. Further, the “relative reporter activity in response to treatment” value in assay [2] is given as “did not respond”.

For the compound `C[C@H]1C[C@H]2[C@@H]3CCC4=CC(=O)C=C[C@]4(C)[C@@]3(F)[C@@H](O)C[C@]2(C)[C@@]1(O)C(=O)CO` [betamethasone], in assay [3], the “fluorescence intensity of luciferase immunohistochemistry” value is listed as “significant (p = 0.0115, n = 10) increase”.

For the compound `C[C@]12C[C@H](O)[C@H]3[C@@H](CCC4=CC(=O)CC[C@@]43C)[C@@H]1CC[C@@H]2C(=O)CO` [corticosterone], in assay [4], the “retest for activation of GC signaling” value was “unable to do so at all concentrations tested” and the “primary screen hit (activation of GC signaling)” value (from here on “primary screen hit”) is on record as “not retained in the primary screen”. Besides, the “retest for activation of GC signaling” value in assay [5] is “able to activate the GC signaling pathway”.

In the case of `C[C@]12CCC(=O)C=C1CC[C@@H]1[C@@H]2[C@@H](O)C[C@@]2(C)[C@H]1CC[C@]2(O)C(=O)CO` [cortisol, hydrocortisone], the “relative reporter (luciferase) activity” value in assay [1] (GRE:Luc larvae) is listed as “responded in a dose-dependent manner”.

Take `C[C@@H]1C[C@H]2[C@@H]3CCC4=CC(=O)C=C[C@]4(C)[C@@]3(F)[C@@H](O)C[C@]2(C)[C@@]1(O)C(=O)CO` [dexamethasone]: the “induction of reporter activity at 1 dpf” value in assay [1] (20 μM DEX, 1 dpf, 9 h after start of treatment) is “low-level yet non-significant induction”. For the same compound, the “relative reporter (luciferase) activity” value in assay [1] (GRE:Luc larvae) was “increase in relative luciferase activity”; in assay [1] (GRE:Luc larvae, listed as DEX), “responded in a dose-dependent manner”.

In the case of `Nc1c2c(nc3ccccc13)CCCC2O` (stereo not drawn) [hydroxytacrine], in assay [5], the “primary screen hit” value was “false positive hits” and the “retest for activation of GC signaling” value is recorded as “could not be confirmed during the rescreen”.

For `C=C1C[C@H]2[C@@H]3C=C(C)C4=CC(=O)CC[C@]4(C)[C@H]3CC[C@]2(C)[C@@]1(OC(C)=O)C(C)=O` [melengestrol acetate], in assay [4], the “retest for activation of GC signaling” value is listed as “dose-dependently activate GC signaling” and the “primary screen hit” value was “missed”.

Turning to `CC#C[C@]1(O)CC[C@H]2[C@@H]3CCC4=CC(=O)CCC4=C3[C@@H](c3ccc(N(C)C)cc3)C[C@@]21C` [mifepristone], the “inhibition of dexamethasone-induced relative reporter activity” value in assay [1] (GRE:Luc larvae) and in assay [2] was “blocked the response of the reporter to DEX treatment” throughout.

For the compound `NCCC(O)(P(=O)(O)O)P(=O)(O)O` [pamidronic acid], in assay [5], the “primary screen hit” value was “false positive hits” and the “retest for activation of GC signaling” value is “could not be confirmed during the rescreen”.

On to `C[C@]12C=CC(=O)C=C1CC[C@@H]1[C@@H]2C(=O)C[C@@]2(C)[C@H]1CC[C@]2(O)C(=O)CO` [prednisone], for which, in assay [4], the “retest for activation of GC signaling” value was “unable to do so at all concentrations tested” and the “primary screen hit” value is recorded as “not retained in the primary screen”. Also, in assay [5], the “primary screen hit” value was “being the exception” and the “retest for activation of GC signaling” value was “weak activation of GC signaling only at the highest concentration tested”.

`CC(=O)[C@H]1CC[C@H]2[C@@H]3CC=C4C[C@@H](O)CC[C@]4(C)[C@H]3CC[C@]12C` [pregnenolone]: the “retest for activation of GC signaling” value in assay [4] is “confirmed to activate the GC signaling pathway in vivo”; in assay [5], “did not activate the GC pathway”. Also, in assay [4], the “primary screen hit” value was “scored as primary screen hits”. For the same compound, the “cortisol levels in the larvae after treatment” value is “significantly increased cortisol levels” in assay [6] and “increase in cortisol (hydrocortisone) levels” in assay [6] (listed as Pregnenolone).

Turning to `CC(=O)S[C@@H]1CC2=CC(=O)CC[C@]2(C)[C@H]2CC[C@@]3(C)[C@@H](CC[C@@]34CCC(=O)O4)[C@H]12` [spironolactone], the “primary screen hit” value in assay [4] is reported as “scored as primary screen hits”.
